This is an account of results in ChEMBL document CHEMBL3808278, “Design, Synthesis, and Biological Evaluation of Imidazo[1,5-a]quinoline as Highly Potent Ligands of Central Benzodiazepine Receptors” (J Med Chem, 2016).

Data set [1] concerns Brain. Put plainly: Neuroprotective activity against oxygen-glucose deprivation and reoxygenation-induced injury in Sprague-Dawley rat brain cortical slices assessed as maximum recovery in LDH release at 5 uM treated during 90 mins of reperfusion phase measured after 90 mins by spetrophotometric method. The data set is classed as functional. Summed up: (§1)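 Rat brain cortical slices in ACSF underwent 30 min oxygen/glucose deprivation, then 90 min reoxygenated ACSF (reperfusion). Controls were kept 120 min in ACSF. Compounds (0.1–100 µM) were added only during reperfusion, and LDH release was measured. Data are means ± SEM of at least 4 experiments, analysed by ANOVA with Dunnett post test. The effective concentration is that giving the largest reduction, and recovery is the % reversion at that concentration.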

The test system of data set [2] is Mus musculus. The data set is described as follows: Anxiolytic activity in mouse assessed as increase in time spent in light box at 1 mg/kg, sc administered 30 mins before test by light-dark box test. The data set is classed as functional, organism-based. In short, it runs like this:
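Mice, light-dark box test for anxiolytic effect; agent given subcutaneously (1 mg kg-1) 30 min before testing; time in light box recorded; mean ± SEM of at least 10 mice; significance vs vehicle-treated mice.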

The nature of data set [3]: Displacement of [3H]-flumazenil from central-type benzodiazepine receptor in bovine cortical membrane after 90 mins by liquid-phase scintillation beta-counting method. In kind it is cell membranes, Bos taurus. In short, it runs like this: (§2)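 Competition binding against radiolabelled antagonist [3H]flumazenil in cortical membranes (bovine; human where listed); Ki reported as mean ± SEM of three independent determinations.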

The species entered for data set [4] is Bos taurus. The data set is described as follows: Selectivity ratio, ratio of Ki for central-type benzodiazepine receptor in bovine cortical membrane to Ki for central-type benzodiazepine receptor in bovine cortical membrane in presence of 50 uM of GABA. The data set is classed as cell membranes.
Data set [5] is filed under the species Rattus norvegicus. The data set is described as follows: Partial agonist activity at central-type benzodiazepine receptor in Sprague-Dawley rat cerebrocortical synaptoneurosomes assessed as increase in 36Cl- influx after 10 secs by liquid-phase scintillation beta-counting method.
The test system of data set [6] is Mus musculus. Put plainly: Neurotoxicity in mouse assessed as effect on neurological and muscular abilities at 10 mg/kg, po after 30 mins by Hole-Board test. The data set is classed as toxicity, organism-based. Conditions: in vivo, 0.5 h. Summed up: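 Hole-board test 30 min after oral dosing at 10 mg kg-1 counted movements (motor activity) and head inspections (exploratory activity). Values are mean ± SEM of at least 10 mice, compared with vehicle controls.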

The species named for data set [7] is Mus musculus. The data set is described as follows: Myorelaxant effect in mouse assessed as effect on motor coordination after 30 mins by rotarad test. In kind it is organism-based. The settings on record: in vivo, 0.5 h. In short, it runs like this: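 Rota-rod test of motor coordination in mice, with compounds given per os 30 min before testing. Values are mean ± SEM of at least 10 mice.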

Data set [8] has as its system Mus musculus. Put plainly: Antiamnestic activity in scopolamine induced mouse amnesia model assessed as time of retention session in light box at 30 mg/kg, po administered 30 mins before test by passive avoidance test (reference value: 44.8 +/- 8.1 secs). In kind it is functional. Summed up:
(§3)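 Passive avoidance in mice: compounds were given per os 30 min before the test, and scopolamine 1.5 mg kg-1 i.p. immediately after the punishment. Read-out was time recorded during the retention session. Values are mean ± SEM of at least 10 mice, compared with vehicle-treated animals.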

The subject of data set [9] is Mus musculus. The data set is described as follows: Anxiolytic activity against mouse assessed as increase in time spent in light box at 10 mg/kg, po administered 30 mins before test by light-dark box test. The data set is classed as functional, organism-based. Summed up:
(§4)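 Light-dark box in mice measured time in the light compartment. Compounds were given per os 30 min before testing, and diazepam 1 mg kg-1 subcutaneously as reference. Values are mean ± SEM of at least 10 mice, compared with vehicle-treated animals.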

Data set [10] is filed under the species Rattus norvegicus. Put plainly: Inverse agonist activity at central-type benzodiazepine receptor in Sprague-Dawley rat cerebrocortical synaptoneurosomes assessed as decrease in 36Cl- flow after 10 secs by liquid-phase scintillation beta-counting method.
Data set [11] deals with Mus musculus. The data set is described as follows: Anxiolytic activity in mouse assessed as time spent in light box at 10 mg/kg, po administered 30 mins before test by light-dark box test. The data set is classed as functional. Summed up:
as §4

Data set [12] has as its system Mus musculus. The data set is described as follows: Antiamnestic activity in mouse assessed as prevention of scopalamine-induced amnesia at 10 mg/kg, po administered 30 mins before test by passive avoidance test. In kind it is functional, organism-based. Summed up: as §3
Data set [13] concerns Mus musculus. The data set is described as follows: Antiamnestic activity in scopolamine induced mouse amnesia model assessed as time spent in light box at 1 mg/kg, po administered 30 mins before test by passive avoidance test. The data set is classed as functional, organism-based. Summed up:
as §3

Data set [14] relates to Mus musculus. The data set is described as follows: Antiamnestic activity in scopalamine-induced mouse amnesia model assessed as time spent in light box at 10 mg/kg, po administered 30 mins before test by passive avoidance test (reference value: 44.8 +/- 8.1 secs). The data set is classed as functional. In short, it runs like this:
as §3

In data set [15] the test system is Mus musculus. The data set is described as follows: Anxiolytic activity in mouse assessed as time spent in light box at 30 mg/kg, po administered 30 mins before test by light-dark box test. The data set is classed as functional. Summed up: as §4
The species entered for data set [16] is Rattus norvegicus. The data set is described as follows: Antagonist activity at central-type benzodiazepine receptor in Sprague-Dawley rat cerebrocortical synaptoneurosomes assessed as decrease in 36Cl- flow after 10 secs by liquid-phase scintillation beta-counting method.
Data set [17] concerns Mus musculus. The data set is described as follows: Anxiolytic activity in mouse assessed as increase in time spent in light box at 1 mg/kg, po administered 30 mins before test by light-dark box test. In kind it is functional, organism-based. In short, it runs like this:
as §4

Data set [18] relates to Brain. The data set is described as follows: Neuroprotective activity against oxygen-glucose deprivation and reoxygenation-induced injury in Sprague-Dawley rat brain cortical slices assessed as maximum recovery in LDH release at 50 uM treated during 90 mins of reperfusion phase measured after 90 mins by spetrophotometric method. The data set is classed as functional. Summed up: as §1
For orientation: LDH leaks from cells whose membrane has failed.

The subject of data set [19] is Mus musculus. The data set is described as follows: Anxiolytic activity in mouse assessed as time spent in light box at 3 mg/kg, po administered 30 mins before test by light-dark box test. The data set is classed as functional. In short, it runs like this: as §4
Data set [20] deals with Mus musculus. The data set is described as follows: Anxiolytic activity in po dosed mouse assessed as increase in time spent in light box administered 30 mins before test by light-dark box test. In kind it is functional, organism-based. In short, it runs like this:
as §4

The subject of data set [21] is Mus musculus. The data set is described as follows: Antiamnestic activity in scopolamine induced mouse amnesia model assessed as time spent in light box at 3 mg/kg, po administered 30 mins before test by passive avoidance test (reference value: 44.8 +/- 8.1 secs). The data set is classed as functional. Summed up: as §3
For data set [22], the species on record is Bos taurus. Put plainly: Displacement of [3H]-flumazenil from central-type benzodiazepine receptor in bovine cortical membrane at 1000 nM after 90 mins by liquid-phase scintillation beta-counting method. In kind it is cell membranes. Summed up: as §2
For orientation: Displacement assays read how much labelled ligand stays bound in the presence of the test substance.

Structures are written as SMILES. The source made the active and inactive calls. The rule behind the calls is not given here.

Consider `CN1C(=O)CN=C(c2ccccc2)c2cc(Cl)ccc21` [DIAZEPAM], for which, in the data set on Brain [1], the Activity amounted to 55.9%. Also, the outcome in the data set on Mus musculus [2] was Active.

On to `CCOC(=O)c1ncn2c1cc(C(=O)N(C)C)c1ccccc12`, for which the affinity in data set [3], expressed as Ki, was 8.2 nM. Moreover, the Ratio Ki in the data set listed under Bos taurus [4] came out at 1.3. Further, the result in the data set listed under Rattus norvegicus [5] and in the data set on Mus musculus [9] was Active. Also, the Activity entry in the data set with Mus musculus [6] and in the data set listed under Mus musculus [7] was “Non-toxic” in each case. Moreover, in the data set with Mus musculus [8], the outcome was inactive.

In [3], `CCCN(CCC)C(=O)c1cc2c(C(=O)OCC)ncn2c2ccc(F)cc12` came in with a Ki of 0.44 nM. In addition, in the data set listed under Bos taurus [4], the Ratio Ki was found to be 0.8. Moreover, the result in the data set filed under Rattus norvegicus [10], in the data set with Mus musculus [12] and with Mus musculus [13] was Active. Besides, the Time in the data set on Mus musculus [11] is given as 181.4 s; in the data set on Mus musculus [14] it was 99.6 s. Moreover, the Activity result in the data set on Mus musculus [6] and in the data set filed under Mus musculus [7] was “Non-toxic” each time.

In data set [3], `CCCN(CCC)C(=O)c1c(CC)c2c(C(=O)OC(C)(C)C)ncn2c2ccccc12` yielded a Ki of 5.6 nM. The Ratio Ki in the data set filed under Bos taurus [4] was 1.4. In addition, the outcome in the data set listed under Rattus norvegicus [5], in the data set on Mus musculus [12] and in the data set with Mus musculus [13] was Active. Besides, the Activity in the data set on Brain [1] is listed as 44.4%; in the data set on Mus musculus [6], “Non-toxic”; in the data set listed under Mus musculus [7] it was “Non-toxic”. The Time in the data set on Mus musculus [11] was 172.5 s.

Consider `Cc1c(C(=O)N(C)Cc2ccccc2)c2ccccc2n2cnc(C(=O)OC(C)(C)C)c12`, for which the affinity in data set [3], expressed as Ki, was 2.6 nM. Besides, the Ratio Ki in the data set listed under Bos taurus [4] turned out to be 1. The Time result with Mus musculus [15] is reported as “<=139.2 s”; in the data set with Mus musculus [8], “<=77.9 s”. Besides, the Antagonist activity result in the data set listed under Rattus norvegicus [16] is “Active”. In addition, the Activity entry in the data set with Mus musculus [6] and in the data set listed under Mus musculus [7] was “Non-toxic” in each case. The outcome in the data set with Mus musculus [12], in the data set on Mus musculus [9] and in the data set with Mus musculus [17] was inactive.

Compound `CCCN(CCC)C(=O)c1c(CC)c2c(C(=O)OCC)ncn2c2ccccc12` yielded a Ki in data set [3] of 2.5 nM. Besides, the Ratio Ki in the data set filed under Bos taurus [4] is 1.5. In addition, the result in the data set listed under Rattus norvegicus [5], in the data set on Mus musculus [12] and in the data set with Mus musculus [9] was Active. Moreover, the Activity was 44.3% with Brain [18], “Non-toxic” with Mus musculus [6] and “Non-toxic” in the data set filed under Mus musculus [7].

For the compound `CCCN(CCC)C(=O)c1c(C)c2c(C(=O)OCC)ncn2c2ccccc12`, the inhibition constant (Ki) in [3] came out at 1.5 nM. Moreover, in the data set listed under Bos taurus [4], the Ratio Ki was determined as 1.3. The outcome in the data set filed under Rattus norvegicus [5], with Mus musculus [12] and in the data set with Mus musculus [9] was Active. In addition, the results for the Activity in the data set with Brain [18], with Mus musculus [6] and in the data set listed under Mus musculus [7] were 44%, “Non-toxic” and “Non-toxic”, respectively. The Time in the data set with Mus musculus [19] worked out at 153.4 s.

In turn, `CCCN(CCC)C(=O)c1c(C)c2c(C(=O)OC(C)(C)C)ncn2c2ccccc12` showed an inhibition constant Ki in [3] of 1 nM. In the data set listed under Bos taurus [4], the Ratio Ki amounted to 1.1. For the same compound, the Antagonist activity result in the data set listed under Rattus norvegicus [16] is “Active”. The Activity entry in the data set with Mus musculus [6] and in the data set filed under Mus musculus [7] was “Non-toxic” in each case. Further, the result in the data set with Mus musculus [12], in the data set with Mus musculus [9] and in the data set on Mus musculus [17] was Active.

In turn, `CCCCN(C)C(=O)c1cc2c(C(=O)OC(C)(C)C)ncn2c2ccccc12` yielded an inhibition constant Ki in data set [3] of 1.8 nM. The Ratio Ki in the data set listed under Bos taurus [4] came to 0.62. Further, the result in the data set filed under Rattus norvegicus [10] and in the data set with Mus musculus [12] was Active. Moreover, the Time worked out at 167.2 s in the data set with Mus musculus [11], 144.8 s in the data set with Mus musculus [19] and 73.5 s with Mus musculus [21]. The Activity entry in the data set on Mus musculus [20] was “Dose-dependent effect”; in the data set on Mus musculus [6] it was “Non-toxic”; in the data set filed under Mus musculus [7], “Non-toxic”.

For the compound `Cc1c(-c2ccccc2)c2ccccc2n2cnc(C(=O)N(C)Cc3ccccc3)c12`, the inhibition constant (Ki) in [3] is more than 1000 nM. The compound further showed an inhibition in the data set filed under Bos taurus [22] of 19%.

In general, Ki refers to the dissociation constant of the complex between target and ligand, obtained from inhibition or displacement. What is called inhibition is the relative decrease from the control value, in per cent.
